Reference: ChEMBL document CHEMBL3046203, “Bioactivity-guided fractionation and GC/MS fingerprinting of Angelica sinensis and Angelica archangelica root components for antifungal and mosquito deterrent activity” (2009)
Active and inactive are the calls of the source. The rule behind the calls is not given here.

What was measured:
[1] = test system: Colletotrichum gloeosporioides; assay: Antifungal activity against Colletotrichum gloeosporioides assessed as as appearance of diffuse zone of inhibition at 2 mM in 2 uL solution by direct bio-autography assay; type: functional, organism-based
Colletotrichum acutatum = assay: Antifungal activity against Colletotrichum acutatum assessed as appearance of diffuse zone of inhibition at 2 mM in 2 uL solution by direct bio-autography assay; type: functional, organism-based
Anopheles stephensi = assay: Feeding deterrent activity against Anopheles stephensi assessed as proportion of mosquitoes not biting at 25 nmol/cm2 cloth relative to untreated control; type: functional
Summary of the method: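 Klun and Debboun in vitro module assay with mated nulliparous An. stephensi females (Delhi strain, 5-15 d old), given water only for 24 h before testing. Compounds were applied in ethanol to organdy cloth at 25 nmol/cm2 against an ethanol-treated control cloth. Conditions were 24-26 °C and 24-51% RH, 1300-1600 h, with 100 females (20 replicates). The proportion not biting was scored.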

Aedes aegypti = assay: Feeding deterrent activity against Aedes aegypti liverpool assessed as proportion of mosquitoes not biting at 25 nmol/cm2 cloth relative to untreated control; type: functional
Summary of the method: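 In vitro Klun and Debboun module assay with mated nulliparous Ae. aegypti females (red eye Liverpool strain, 5-15 d old), denied water for 24 h before testing. Treatments in ethanol were applied to organdy cloth at 25 nmol/cm2, with an ethanol-treated cloth as control. Testing ran at 24-26 °C and 24-51% RH, 1300-1600 h, using 85 females (17 replicates). Read-out was the proportion not biting.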

[2] = test system: Colletotrichum gloeosporioides; assay: Antifungal activity against Colletotrichum gloeosporioides assessed as as appearance of diffuse zone of inhibition at 2 mM in 2 uL solution by direct bio-autography assay1; type: functional, organism-based

Compound | growth inhibition (GI) [1] | growth inhibition (GI) (Colletotrichum acutatum) | Ratio (Anopheles stephensi) | Ratio (Aedes aegypti) | growth inhibition (GI) [2]
CO/C=C(/C(=O)OC)c1ccccc1Oc1cc(Oc2ccccc2C#N)ncn1 | Active | Active | – | – | –
CCC/C=C1\OC(=O)C2=C1CCC=C2 [LIGUSTILIDE] | – | – | 0.66 | 0.79 | –
CCN(CC)C(=O)c1cccc(C)c1 [DIETHYLTOLUAMIDE] | – | – | 0.51 | 0.67 | –
Cc1cc(C2CC2)nc(Nc2ccccc2)n1 | Active | Active | – | – | Active
CCCCNC(=O)n1c(NC(=O)OC)nc2ccccc21 | Active | Active | – | – | –
CC1=CCC[C@@H]2[C@@](C)(CC=O)[C@H](C)CC[C@@]12C [CALLICARPENAL] | – | – | 0.72 | 0.91 | –
